Consider 14 molecules from PubChem BioAssay.

Test [1] in a line: inhibitors of TNFa-induced NFkB p65 translocation, primary screen, imaging, HUVEC, MLSMR starter and 10KST1 sets (AID 438;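 active = inhibition above 20% together with a positive visual image hit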;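 note: compound added about 3h40 before a 20 min TNFalpha stimulation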;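 for inhibition: signal is the nuclear over cytoplasmic p65 intensity ratio per well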). The conditions noted are these: HUVEC TNFa-induced p65 nuclear translocation; cell count: measured here: nuclei count (cytotoxicity indicator), at 2.08 µM; inhibition: at 2 µM, stronger effect = higher value, 0% TNFa-plus-vehicle, 100% no-TNFa wells.
Test [2] is described as follows: inhibitors of mutant huntingtin aggregation, primary screen, imaging, exon1htt(103Q)mCFP cells, high-content imaging (AID 483;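 active = visual image review flags a hit and inhibition of aggregation exceeds 20%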;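 note: compound exposure lasted 3 days before fixation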;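 for nuclei count: percent of the per-plate median nuclei count of sample wells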). The settings on record: exon1htt(103Q)mCFP cell line, aggregate imaging, at 2 µM; inhibition of aggregation: stronger effect = higher value; nuclei count: measured here: cell count, toxicity.
The nature of test [3]: inhibitors of E-selectin induction by TNFa, primary screen, imaging, HUVEC, immunofluorescence, MLSMR starter and 10KST1 sets (AID 487;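 active = visually confirmed hit in the image check and inhibition above 20%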;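 for inhibition: signal is fraction of cell area covered by stained E-selectin grains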;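 for nuclei count: 100% = median nuclei count of all wells on the same plate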). The conditions noted are these: HUVEC TNFalpha-induced E-selectin immunofluorescence imaging, at 2 µM; inhibition: stronger effect = higher value; nuclei count: measured here: cell number, toxicity.
Test [4] addresses Voltage-gated potassium channel subunit beta-2 (Rattus norvegicus) (UniProt P62483). Nature of the test: KvBeta enzyme negative modulators, primary screen, biochemical, NADPH fluorescence (AID 622;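 active = fluorescence slope higher than the sample average by over 3 SD, cut at about -0.22 in these data, passing the limit was not always enough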;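 note: slope of raw intensity against log time taken from 70 to 1610 s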). The settings on record: recombinant KvBeta, 4-cyanobenzaldehyde reduction, at 10 µM, stronger effect = higher value.
Test [5] shares this target. Nature of the test: KvBeta positive modulators, primary screen, biochemical, NADPH fluorescence (AID 623;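 active = NADPH fluorescence slope more negative than the mean of all samples by about 3 SD, 99.7% confidence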;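 note: fluorescence intensity change per second fitted from 20 to 320 s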). The settings on record: Recombinant KvBeta, NADPH fluorescence decrease slope, 10 min; at 10 µM; stronger effect = lower value.
For test [6], the target named is Muscarinic acetylcholine receptor M4 (Homo sapiens) (UniProt P08173). Nature of the test: compounds altering M4/GIRK thallium flux, either direction, primary screen, M4 allosteric agonist project, cell-based, HEK293 M4/GIRK, BTC-AM (AID 625;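 active = fluorescence slope after compound addition differing from the mean of all tested samples at 99.7% confidence, mostly higher but some lower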;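 note: thallium influx through GIRK channels coupled to M4 in HEK293 cells with BTC-AM dye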). The settings on record: at 10 µM, actives lie on both sides. In short, it runs like this: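 Material: M4/GIRK1/GIRK2 stable HEK293 cell line. Medium: pH 7.3 thallium assay buffer. Dosing: single compound concentration, 10 µM final. Schedule: 1 h dye loading, 2 min kinetic read. Measured by: kinetic fluorescence with BTC-AM dye. Read-out: post-addition slope, 15–24 s, of baseline-normalized fluorescence. Benchmarks: carbachol and DMSO controls.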
Chain of Muscarinic acetylcholine receptor M4 (Homo sapiens) (P08173 whole entry, looked up): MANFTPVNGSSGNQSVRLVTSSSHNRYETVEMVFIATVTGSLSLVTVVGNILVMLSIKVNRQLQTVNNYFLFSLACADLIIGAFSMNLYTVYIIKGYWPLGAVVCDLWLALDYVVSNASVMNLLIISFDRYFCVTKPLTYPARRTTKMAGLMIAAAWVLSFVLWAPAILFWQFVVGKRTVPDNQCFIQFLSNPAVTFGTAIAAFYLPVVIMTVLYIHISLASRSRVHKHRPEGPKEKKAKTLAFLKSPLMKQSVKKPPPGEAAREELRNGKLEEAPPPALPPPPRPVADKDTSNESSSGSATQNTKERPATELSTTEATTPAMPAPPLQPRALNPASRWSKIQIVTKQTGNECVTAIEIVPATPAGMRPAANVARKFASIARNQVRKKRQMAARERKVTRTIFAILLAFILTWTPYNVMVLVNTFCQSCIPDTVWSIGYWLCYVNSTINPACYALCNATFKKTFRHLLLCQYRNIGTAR

The nature of test [7]: inhibitors of Sendai virus-induced IRF3 signaling, primary screen, TLR/RLR signaling modifier project, cell-based, Sendai virus stimulus, luciferase, 10K MLSCN set (AID 602276).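 Note: firefly luciferase from ISG56 promoter only with Renilla not read in this screen; 0% = Sendai virus plus DMSO and 100% = medium plus DMSO without virus.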 The settings on record: HEK293 RL24 IRF3 luciferase reporter, at 10 µM, stronger effect = higher value.
Test [8] is described as follows: inhibitors of poly I:C-induced TLR3 signaling, primary screen, cell-based, poly I:C stimulus, luciferase, 10K MLSCN set (AID 602277;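 active = inhibition of the reporter signal at or above 50%; inactive = inhibition below 50%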). The settings on record: HEK293-TLR3 RL24 IRF3 luciferase reporter, at 10 µM, stronger effect = higher value. In general terms: A reporter such as luciferase makes a cellular process visible.

Activity calls are given as the source filed them.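 Rule for the calls, unless noted: active = inhibition at or above 50% at 10 µM; inactive = inhibition below 50%.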

Chain of Voltage-gated potassium channel subunit beta-2 (Rattus norvegicus) (P62483 whole entry, looked up): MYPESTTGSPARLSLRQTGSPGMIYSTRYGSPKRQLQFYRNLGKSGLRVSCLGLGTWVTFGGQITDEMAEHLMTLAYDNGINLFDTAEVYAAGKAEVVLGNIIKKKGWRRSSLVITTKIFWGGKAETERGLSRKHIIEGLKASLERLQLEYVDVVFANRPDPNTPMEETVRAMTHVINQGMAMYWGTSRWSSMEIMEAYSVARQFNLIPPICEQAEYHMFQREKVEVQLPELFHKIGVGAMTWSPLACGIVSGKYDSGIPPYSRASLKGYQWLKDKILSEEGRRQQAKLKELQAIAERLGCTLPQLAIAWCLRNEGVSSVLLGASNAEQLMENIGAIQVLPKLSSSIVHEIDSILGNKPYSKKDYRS

In general, inhibition refers to the relative decrease from the control value, in per cent. As to `O=C(c1cn(-c2ccccc2)nc1-c1cccs1)N1CCN(c2ccccn2)CC1`, the cell count in test [1] is 465. Moreover, the inhibition in test [1] was -10.8% (inactive); in test [3] it was -83% (inactive); in test [7], 6.18% (inactive); in test [8] it was -18.9% (inactive). Moreover, the inhibition of aggregation in test [2] was 11.5% (inactive). Besides, the nuclei count turned out to be 84.1% in test [2] and 150% in test [3]. Besides, the fluorescence slope in test [4] is -0.421 (inactive); in test [6], 0.00586 (inactive). Moreover, in test [5], the NADPH fluorescence slope is 4e-05 (inactive).
On to `COC(=O)C(F)(F)Sc1c(C)[nH]c2ccccc12`, for which, in test [1], the cell count amounted to 699. The inhibition in test [1] is -2.1% (inactive); in test [3] it was 41.7% (inactive); in test [7] it was 25.1% (inactive); in test [8], 27% (inactive). Moreover, the inhibition of aggregation in test [2] is 13.7% (inactive). Moreover, the nuclei count in test [2] is 94.7%; in test [3], 108%. The values for the fluorescence slope in test [4] and in test [6] were -0.444 (inactive) and 0.00468 (inactive), respectively. Moreover, the NADPH fluorescence slope in test [5] is -1.5e-05 (inactive).
Turning to `CCCC1C(C#N)=C(N)Oc2n[nH]c(C(C)(C)C)c21` (centres undefined), in test [1], the cell count amounted to 330. Moreover, the inhibition in test [1] is -6.9% (inactive); in test [3] it was 26.6% (inactive); in test [7], 13.9% (inactive); in test [8], 21.8% (inactive). For the same molecule, in test [2], the inhibition of aggregation is -30.2% (inactive). Further, the nuclei count in test [2] stood at 102%; in test [3] it was 115%. In addition, the fluorescence slope in test [4] was -0.571 (inactive); in test [6], 0.00609 (inactive). Also, the NADPH fluorescence slope in test [5] was -3.1e-05 (inactive).
For `CCn1ncc(C2=NOC(C(=O)NCc3ccccc3)C2)c1C` (centres undefined), in test [1], the cell count is 309. In addition, the inhibition was -20.8% (inactive) in test [1], -53.2% (inactive) in test [3], 17.4% (inactive) in test [7] and 73.3% (active) in test [8]. Also, in test [2], the inhibition of aggregation was -64.1% (inactive). For the same molecule, the nuclei count in test [2] amounted to 2.2%; in test [3], 105%. Moreover, the fluorescence slope is -0.446 (inactive) in test [4] and 0.00637 (inactive) in test [6]. Also, in test [5], the NADPH fluorescence slope was 3.3e-05 (inactive).
For the molecule `O=S1(=O)Nc2c(ccc3cccnc23)-c2ccccc21`, in test [1], the cell count came to 318. In addition, the inhibition in test [1] was 77.8% (active); in test [3], 47.4% (inactive); in test [7] it was -4.82% (inactive); in test [8], -17.5% (inactive). Also, the inhibition of aggregation in test [2] was -31.5% (inactive). Moreover, the nuclei count came to 50.8% in test [2] and 94.2% in test [3]. Also, the values for the fluorescence slope in test [4] and in test [6] were -0.465 (inactive) and 0.00395 (inactive), respectively. Moreover, in test [5], the NADPH fluorescence slope is -0.000334 (inactive).
Turning to `CC12C(=O)N(CCC(=O)O)C(=O)C1C1C=CC2C1` (centres undefined), the cell count in test [1] stood at 666. Also, the inhibition in test [1] was 23.6% (active); in test [3] it was 7.8% (inactive); in test [7], 17.6% (inactive); in test [8], 21.9% (inactive). Moreover, the inhibition of aggregation in test [2] was 3.1% (inactive). Moreover, the nuclei count worked out at 99.2% in test [2] and 114% in test [3]. In addition, the fluorescence slope in test [4] was -0.456 (inactive); in test [6], 0.00503 (inactive). In addition, in test [5], the NADPH fluorescence slope is -4.5e-05 (inactive).
Consider `CC(=O)OCC(=O)c1ccc2ccn(C(C)=O)c2c1`, for which the cell count in test [1] was determined as 544. For the same molecule, the inhibition is 1.6% (inactive) in test [1], -19.1% (inactive) in test [3], 4.56% (inactive) in test [7] and -8.58% (inactive) in test [8]. In test [2], the inhibition of aggregation is -17.9% (inactive). In addition, the values for the nuclei count in test [2] and in test [3] were 102% and 95.5%, respectively. Moreover, the figures for the fluorescence slope in test [4] and in test [6] were -0.258 (inactive) and 0.00624 (inactive), respectively. Also, the NADPH fluorescence slope in test [5] is -1.1e-05 (inactive).
As to `O=C(CS(=O)(=O)Cc1ccccc1)N1CCc2ccccc2C1`, in test [1], the cell count is 753. Besides, the inhibition in test [1] was -0.7% (inactive); in test [3], -110% (inactive); in test [7], -17.6% (inactive); in test [8] it was -31.5% (inactive). Also, the inhibition of aggregation in test [2] was 13.8% (inactive). The nuclei count in test [2] came out at 97.8%; in test [3], 124%. The fluorescence slope in test [4] was -0.529 (inactive); in test [6], 0.00542 (inactive). In addition, the NADPH fluorescence slope in test [5] is -4.4e-05 (inactive).
With `CCOC(=O)c1c(C)oc2ccc(O)c(CN3CCCCC3)c12`, the cell count in test [1] was 376. The inhibition in test [1] is -0.9% (inactive); in test [3] it was -90.5% (inactive); in test [7], 17.3% (inactive); in test [8], 31.7% (inactive). Besides, the inhibition of aggregation in test [2] is -42.7% (inactive). Besides, the nuclei count worked out at 102% in test [2] and 81.7% in test [3]. The fluorescence slope in test [4] was -0.383 (inactive); in test [6], 0.00399 (inactive). In addition, the NADPH fluorescence slope in test [5] was 2.5e-05 (inactive).
Regarding `O=C(Cn1c(=O)[nH]c2ccsc2c1=O)N1CCN(c2ccc(F)cc2)CC1`, the cell count in test [1] was 654. Also, the inhibition was -29.9% (inactive) in test [1], -34.1% (inactive) in test [3], 15.1% (inactive) in test [7] and 21.3% (inactive) in test [8]. The inhibition of aggregation in test [2] is -0.5% (inactive). The results for the nuclei count in test [2] and in test [3] were 106% and 121%, respectively. For the same molecule, the fluorescence slope in test [4] is -0.451 (inactive); in test [6] it was 0.00533 (inactive). Also, the NADPH fluorescence slope in test [5] was -3e-05 (inactive).
With `CCOC(=O)C1CCN(C(=O)CSc2cc(=O)n(CC)c3ccccc23)CC1`, the cell count in test [1] is 378. The inhibition in test [1] is 2.2% (inactive); in test [3], -26.1% (inactive); in test [7], -0.518% (inactive); in test [8] it was 38.8% (inactive). The inhibition of aggregation in test [2] is -0.2% (inactive). Moreover, the nuclei count amounted to 110% in test [2] and 111% in test [3]. For the same molecule, the fluorescence slope in test [4] was -0.629 (inactive); in test [6] it was 0.00567 (inactive). Further, in test [5], the NADPH fluorescence slope was 6.5e-05 (inactive).
Turning to `O=C(Cc1c[nH]c2ccccc12)N1CCc2ccccc21`, in test [1], the cell count stood at 236. Besides, the inhibition in test [1] is 2.1% (inactive); in test [3] it was -28.8% (inactive); in test [7] it was -4.15% (inactive); in test [8], -44.5% (inactive). Moreover, in test [2], the inhibition of aggregation is 6.4% (inactive). Moreover, the nuclei count in test [2] came out at 90%; in test [3], 93.8%. The values for the fluorescence slope in test [4] and in test [6] were -0.582 (inactive) and 0.00443 (inactive), respectively. The NADPH fluorescence slope in test [5] was -1e-05 (inactive).
Take `CCOc1cc(N2CCOCC2)c(OCC)cc1NC(=O)COC(=O)CCc1c[nH]c2ccccc12`: the cell count in test [1] is 300. Also, the inhibition in test [1] is -5.2% (inactive); in test [3] it was -28% (inactive); in test [7], 2.83% (inactive); in test [8] it was 20.2% (inactive). Besides, in test [2], the inhibition of aggregation is 7.9% (inactive). Also, the nuclei count in test [2] came to 105%; in test [3], 109%. Moreover, the values for the fluorescence slope in test [4] and in test [6] were -0.273 (inactive) and 0.00571 (inactive), respectively. The NADPH fluorescence slope in test [5] is -1.5e-05 (inactive).
With `Cc1nc2ccc(NC(=O)N3CCSCC3)cc2s1`, the cell count in test [1] came to 710. Further, the inhibition in test [1] is -0.4% (inactive); in test [3], -93.4% (inactive); in test [7] it was -33.4% (inactive); in test [8], -42.8% (inactive). In addition, the inhibition of aggregation in test [2] was -7.6% (inactive). The nuclei count in test [2] was 111%; in test [3], 96.5%. In addition, the fluorescence slope in test [4] was -0.535 (inactive); in test [6], 0.00638 (inactive). Moreover, the NADPH fluorescence slope in test [5] was 5e-05 (inactive).
